High-throughput results as filed in PubChem.
697 NFkB inh = lowers PMA/ionomycin-induced NF-kB signal in 697 B cells | 697 B-cell NF-kB luciferase reporter, 16 h | inhibition, % at 4 µM | 0.33% of 330,000 active; in the data active means inhibition above about 35%
XBP1 UPR activ = adaptive UPR (XBP1) activation | CHO-XBP1 luciferase reporter, IRE1-XBP1 UPR activation, luminescence; percent of tunicamycin response, DMSO as zero | activation, % at 20 µM | 0.33% of 330,000 active;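 active means versus positive control, 20 µM dose yields 30% or more activation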;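 further: 100% = tunicamycin at 10 µg/mL and 0% = DMSO only wells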
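Material: CHO-XBP1 cells stably carrying IRE1-XBP1-driven luciferase reporter | Medium: F12 with 10% serum | Compound dosing: 20 µM single concentration, DMSO 1% | Incubation: Overnight seeding at 37 °C, 6 h compound treatment at 37 °C | Detection: Steady-Glo luminescence read | Read-out basis: % activation of reporter signal versus tunicamycin and DMSO controls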
Jurkat NFkB inh = lowers PMA/ionomycin-induced NF-kB signal in Jurkat cells. PMA/ionomycin-induced NF-kB luciferase reporter, luminescence. inhibition, % at 4 µM. 0.53% of 330,000 active; in the data active means inhibition above about 50%
CHOP inhibitor = blocks CHOP induction under ER stress. inhibition, % at 10 µM. AID 2732. CHO-K1 CHOP-promoter luciferase, tunicamycin-induced, 15-18 h. 3.8% of 220,000 active;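 active means compounds that reduced the stress-induced luciferase reporter signal by more than about 70% of percent inhibition, limit read from the data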;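 further: 0% = tunicamycin plus vehicle and 100% = wells without tunicamycin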
CHOP UPR activ = activators of apoptotic arm of unfolded protein response (CHOP) | CHO-CHOP luciferase reporter, UPR activation, luminescence; percent of tunicamycin response over DMSO baseline | AID 449763 | activation, % at 10 µM | 0.34% of 330,000 active;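 active means at 10 µM dose, activation of 40% or more, normalized to positive control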;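 further: 100% = tunicamycin at 10 µg/mL and 0% = DMSO alone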
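System: CHO-CHOP luciferase reporter cell line | Buffer or medium: F12 medium containing 10% fetal bovine serum | Doses: One dose, 10 µM in 0.5% DMSO | Times: 6 h compound exposure at 37 °C after overnight seeding | Signal: Luciferase luminescence | Read-out: % activation vs tunicamycin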
An asterisk follows results filed as active; . = no result given. Many of the other results were omitted from the sample, so hits are more common in it than they were.

SMILES	697 NFkB inh	XBP1 UPR activ	Jurkat NFkB inh	CHOP inhibitor	CHOP UPR activ
O=C(/C=C/c1ccccc1)NC(NC(=S)Nc1cccc(O)c1)C(Cl)(Cl)Cl (centres undefined)	-12	-1	0	57	1
CCOC(=O)Cc1cnc(NC(=O)NC(C(=O)OCC)(c2ccccc2)C(F)(F)F)s1 (centres undefined)	13	5	3	85*	3
CCCCN(CCCNC(=O)CN1C(=O)COc2ccccc21)c1ccccc1	-8	-2	7	74*	1
CN(C)c1ccc(C(CNC(=O)COc2ccc(Cl)cc2)N2CCCC2)cc1 (centres undefined)	-22	-5	-4	.	1
Cc1ccc2cc3c(NC(=O)c4ccco4)nn(CC(C)C)c3nc2c1	-17	2	-8	70*	-2
COc1cc(/C=C2\C(=N)N3N=CSC3=NC2=O)ccc1OS(=O)(=O)c1ccccc1	17	-1	12	.	0
O=c1c2ccccc2[nH]c(=S)n1CCc1ccccc1	-107	5	-49	73*	2
NC(=O)c1ccc(C(F)(F)F)n(Cc2ccccc2Cl)c1=O	-51	-2	-33	92*	-1
CN(CC(=O)Nc1ccccc1Cl)C(=O)COC(=O)C1CC1	12	0	-4	.	1
Cc1cc2cc(C)c(NCCNC(=O)c3ccccc3)nc2cc1C	-6	6	14	90*	1
COc1ccccc1N(C(=O)CCl)c1cn(C(C)=O)c2ccccc12	-93	-3	12	-62	35
CCOC(=O)Cn1c2ccccc2c2nc3ccccc3nc21	-23	5	-23	93*	1
CCOc1cc(/C=C2/C(=N)N3OC(C)=CC3=NC2=O)ccc1OCCOc1ccccc1	17	4	-1	92*	-3
Cc1cc(C(=O)COC(=O)c2ccc[nH]c2=O)c(C)n1-c1ccc(F)cc1	-67	-5	-46	75*	-7
O=C(COC(=O)c1cn(-c2ccccc2)nc1-c1ccccc1)Nc1ncc(Cl)cc1Cl	20	-4	13	77*	-1
COc1ccc(CN2CCNC(=O)C2CC(=O)N(C)Cc2ccon2)c(OC)c1 (centres undefined)	0	-3	0	2	-2
CCOc1nc2c(c(=O)n(C)c(=O)n2C)n1Cc1ccccc1Cl	-89	-3	20	31	1
CSc1ccc(/C=N/Nc2cccc(C(=O)O)c2)cc1	.	.	.	85*	.
CC(=O)c1sc(NC(=O)c2cc3c(C)nn(-c4ccccc4)c3s2)nc1C	7	-2	2	81*	-1
Cc1oc2cc(O)ccc2c(=O)c1-c1cnn(-c2ccccc2)c1	-12	4	-15	12	4
CC(C)(C)OC(=O)CNC(=O)c1[nH]cnc1C(=O)Nc1ccc(CNC(=O)OC(C)(C)C)cc1	13	-2	25	48	4
CCOC(=O)/C(C#N)=C/c1ccc(-c2ccsc2C(=O)OC)o1	-54	3	-14	74*	5
COC(=O)[C@H]1C[C@H]1[C@@H](NC(=O)c1ccc[nH]1)c1ccccc1	20	1	3	.	0
COc1ccc(C2CC(c3ccccc3)=NN2c2ccc(N)cc2)cc1 (centres undefined)	-28	1	-29	91*	3
COc1ccc(/C=N/N2CCN(C3c4ccccc4-c4ccccc43)CC2)cc1O	-34	-2	-5	92*	3
SMILES	697 NFkB inh	XBP1 UPR activ	Jurkat NFkB inh	CHOP inhibitor	CHOP UPR activ
CC(C)(C)c1ccc(C(=O)CSc2nc3ccccc3c(=O)[nH]2)cc1	-10	0	-5	75*	-1
COc1ccccc1CCC(=O)Oc1ccccc1C#N	7	-2	16	.	0
CCCC(=NC(C)CC)C1=C(O)CC(c2ccccc2)CC1=O (centres undefined)	-10	-2	-6	.	2
CCc1ccc(-c2nc(CSCC(=O)N3CCN(c4ccccn4)CC3)c(C)o2)cc1	-9	3	4	86*	-2
CCCc1c(C)c2cc(C)ccc2[nH]c1=O	25	-3	-7	8	-3
O=C(O)CC1(CC(=O)Nc2cccc(C(=O)O)c2)CCCC1	-19	-4	5	.	4
Cc1cc(C(=O)N/N=C/c2c(C)nn(-c3ccccc3)c2C)n[nH]1	-1	6	7	-12	0
COc1ccccc1CN1CCN(S(=O)(=O)c2ccc(C)cc2)CC1	-2	-2	6	.	-1
O=C(CNS(=O)(=O)c1ccc(F)cc1)N1CCN(c2ccccc2)CC1	4	-3	-7	80*	3
COc1cc(/C=C(/C(=O)c2cccs2)c2nc3ccccc3[nH]2)ccc1O	24	-3	-2	-49	3
COc1ccc(/C=C/c2c(-c3ccc(OC)cc3)oc3ccc(-c4ccc(OC)cc4)cc23)cc1	15	0	-3	.	-2
Cc1onc(-c2ccccc2)c1C(=O)OCC(=O)N(C)c1c(N)n(Cc2ccccc2)c(=O)[nH]c1=O	21	0	-6	.	-1
O=C(C1CCCN1S(=O)(=O)c1ccc(Cl)cc1)N1CCOCC1 (centres undefined)	-36	0	-12	74*	-2
N=c1c2c(n(Cc3ccc(F)cc3)c3c1CCC3)CCCC2	6	4	13	12	1
COc1ccccc1NC(=O)N1CCN(c2ccc3nncn3n2)CC1	17	-1	4	9	7
O=C(Cn1cnc(S(=O)(=O)N2CCCC2)c1)Nc1ccc(OC(F)(F)F)cc1	-18	-3	-9	.	0
OCC[C@H]1C[C@H](O)[C@@H](O)[C@]2(CCCc3ccccc3O2)O1	12	2	-3	.	-3
CCOC(=O)C1=C(N)Oc2cc(O)ccc2C1c1ccc([N+](=O)[O-])cc1 (centres undefined)	-7	-2	14	94*	0
CC(OC(=O)C1CCC1)C(=O)Nc1cc(Cl)cc(Cl)c1 (centres undefined)	-6	-2	10	.	0
COc1ccc(Nc2nc(Cl)nc(Nc3ccc(OC)cc3)n2)cc1	-1	1	-15	71*	1
COc1ccc(NC(=O)CSc2nnc(-c3ccc(F)cc3)o2)cn1	-29	-1	-5	.	1
Cc1cc(OCc2nc(-c3cccnc3)no2)c(C)cc1Br	-6	5	5	86*	3
CC(=O)C1=C(O)C(=O)N(C)C1c1ccccc1[N+](=O)[O-] (centres undefined)	-9	6	-7	4	0
c1ccc(-n2ncc3c(NCc4ccc5c(c4)OCO5)ncnc32)cc1	-14	10	-11	-15	2
COc1ccc(NC(=O)CSc2ccccn2)cc1OC	13	-2	6	2	-1
O=C(Cn1nnc(-c2ccccc2Cl)n1)N/N=C/c1ccc(-c2cccc(Cl)c2)o1	-12	-2	-14	74*	0
